Legend:
Determination of log D = type: physicochemical; conditions: pH 7.4
Procedure, shortened: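 68Ga-labeled peptide conjugate, molar activity adjusted to 1 GBq/μmol, 0.7–1 MBq per test. Partitioned between 1-octanol and 0.05 M phosphate buffer pH 7.4 by vigorous shaking for 2 min. Phases separated by centrifugation; equal aliquots of each phase γ-counted. Run thrice, each in triplicate.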

[1] = type: in vitro ADME; conditions: pooled human serum, 37 °C; activity in precipitated serum protein pellet
Procedure, shortened: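 68Ga-labeled peptide conjugate (20–25 MBq; molar activity set to 1 GBq/μmol) incubated in pooled human serum at 37 °C. Samples taken at 15-min intervals into an equal volume of ice-cold ethanol, held 1 min on ice and centrifuged 90 s. Activity measured in pellet and supernatant; supernatant analyzed by radio-HPLC. Three experiments per radioligand.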

SMILES | logD (Determination of log D; 1‐octanol/phosphate buffer) | protein‐associated activity (protein‐bound activity fraction) [1] | logD (Determination of log D)
C[C@@H](O)[C@H](NC(=O)[C@@H]1CSSC[C@H](NC(=O)[C@@H](Cc2ccccc2)NC(=O)CC[C@H](C(=O)O)N2CCN(CC(=O)O)CCN(CC(=O)O)CC2)C(=O)N[C@@H](Cc2ccc(O)cc2)C(=O)N[C@H](Cc2c[nH]c3ccccc23)C(=O)N[C@@H](CCCCN)C(=O)N[C@@H]([C@@H](C)O)C(=O)N1)C(=O)O [[^68Ga]Ga‐10, metal not drawn] | -3.72 ± 0.02 | 16.9±3.5% | –
C[C@@H](O)[C@H](NC(=O)[C@@H]1CSSC[C@H](NC(=O)[C@@H](Cc2ccccc2)NC(=O)CCC(C(=O)O)N2CCN3CCN(CCN(CC(=O)O)CC3)CC2)C(=O)N[C@@H](Cc2ccc(O)cc2)C(=O)N[C@H](Cc2c[nH]c3ccccc23)C(=O)N[C@@H](CCCCN)C(=O)N[C@@H]([C@@H](C)O)C(=O)N1)C(=O)O (some centres unmarked) [[^68Ga]Ga‐11, metal not drawn] | – | 15.7±3.6% | -3.02 ± 0.08
C[C@@H](O)[C@H](NC(=O)[C@@H]1CSSC[C@H](NC(=O)[C@@H](Cc2ccccc2)NC(=O)CCC(C(=O)O)N2CCN(CC(=O)O)CCN(CC(=O)O)CCN(CC(=O)O)CC2)C(=O)N[C@@H](Cc2ccc(O)cc2)C(=O)N[C@H](Cc2c[nH]c3ccccc23)C(=O)N[C@@H](CCCCN)C(=O)N[C@@H]([C@@H](C)O)C(=O)N1)C(=O)O (some centres unmarked) [[^68Ga]Ga‐9, metal not drawn] | – | 29.0±3.5% | -4.11 ± 0.11
C[C@@H](O)[C@H](NC(=O)[C@@H]1CSSC[C@H](NC(=O)[C@@H](Cc2ccccc2)NC(=O)CN2CCN(CC(=O)O)CCN(CC(=O)O)CCN(CC(=O)O)CC2)C(=O)N[C@@H](Cc2ccc(O)cc2)C(=O)N[C@H](Cc2c[nH]c3ccccc23)C(=O)N[C@@H](CCCCN)C(=O)N[C@@H]([C@@H](C)O)C(=O)N1)C(=O)O [[^68Ga]Ga‐8, metal not drawn] | -4.09 ± 0.07 | 19.7±2.2% | –

Source: article PMC10100262 (Chemmedchem, 2022)
